Laboratory results reported in ChEMBL document CHEMBL1144782, “Isoindolo[2,1-a]quinoxaline derivatives, novel potent antitumor agents with dual inhibition of tubulin polymerization and topoisomerase I” (2008).
Several values for one entry are separate records, joined by “and”; a condition that tells them apart may be missing. Equal entries are not always repeated.

Columns and labels:
HOP-92 = test: Antitumor activity against human HOP92 cells; format: functional
Summary of the method: (§1)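 Run by the NCI in its in vitro disease-oriented screen of about 60 human tumour cell lines. For each line it reports pGI50 (50% net growth inhibition), pTGI (total growth inhibition) and pLC50 (50% net cell death), each as –log molar concentration. Where an effect was not reached within the tested range, the highest tested concentration was used.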

NCI-H23 = test: Antitumor activity against human NCI-H23 cells; format: functional; summary of the method: as §1
[1] = Antitumor activity against human NCI-H322 cells; format: functional; summary of the method: as §1
NCI-H522 = test: Antitumor activity against human NCI-H522 cells; format: functional; summary of the method: as §1
COLO 205 = test: Antitumor activity against human COLO205 cells; format: functional; summary of the method: as §1
HCT-15 = test: Antitumor activity against human HCT15 cells; format: functional; summary of the method: as §1
HT-29 = test: Antitumor activity against human HT29 cells; format: functional; summary of the method: as §1
SW-620 = test: Antitumor activity against human SW620 cells; format: functional
Summary of the method: (§2)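 NCI 60-cell-line screen. Parameters were GI50 (50% net growth inhibition), TGI and LC50, each reported as –log molar concentration. Where an effect was not reached within the tested range, the highest tested concentration was used in the calculation.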

SF-268 [2] = test: Antitumor activity against human SF268 cells; format: functional; summary of the method: as §1
SF-295 = test: Antitumor activity against human SF295 cells; format: functional; summary of the method: as §1
U-251 = test: Antitumor activity against human U251 cells; format: functional; summary of the method: as §2
Malme-3M = test: Antitumor activity against human MALME3M cells; format: functional; summary of the method: as §1
M14 = test: Antitumor activity against human M14 cells; format: functional; summary of the method: as §1
SK-MEL-2 = test: Antitumor activity against human SKMEL2 cells; format: functional; summary of the method: as §1
SK-MEL-28 = test: Antitumor activity against human SKMEL28 cells; format: functional; summary of the method: as §1
UACC-62 = test: Antitumor activity against human UACC62 cells; format: functional; summary of the method: as §2
OVCAR-3 = test: Antitumor activity against human OVCAR-3 cells; format: functional; summary of the method: as §1
OVCAR-8 = test: Antitumor activity against human OVCAR8 cells; format: functional; summary of the method: as §1
SK-OV-3 = test: Antitumor activity against human SKOV3 cells; format: functional; summary of the method: as §1
A498 = test: Antitumor activity against human A498 cells; format: functional; summary of the method: as §1
ACHN = test: Antitumor activity against human ACHN cells; format: functional; summary of the method: as §1
CAKI-1 = test: Antitumor activity against human CAKI1 cells; format: functional; summary of the method: as §1
RXF 393 = test: Antitumor activity against human RXF393 cells; format: functional; summary of the method: as §1
Tubulin (Sus scrofa) = Tubulin (Sus scrofa) (UniProt P02554+P02550); test: Inhibition of pig brain tubulin polymerization
NCI-H460 = test: Cell viability against human NCI-H460 cells at 10 uM; format: functional
SF-268 [3] = test: Cell viability against human SF268 cells at 10 uM; format: functional
RPMI-8226 = test: Antitumor activity against human RPMI8226 cells; format: functional; summary of the method: as §1
MOLT-4 = test: Antitumor activity against human MOLT4 cells; format: functional; summary of the method: as §1
HOP-62 = test: Antitumor activity against human HOP62 cells; format: functional; summary of the method: as §1
SN12C = test: Antitumor activity against human SN12C cells; format: functional; summary of the method: as §1
TK-10 = test: Antitumor activity against human TK10 cells; format: functional; summary of the method: as §2
PC-3 = test: Antitumor activity against human PC3 cells; format: functional; summary of the method: as §1
DU-145 = test: Antitumor activity against human DU145 cells; format: functional; summary of the method: as §1
NCI/ADR-RES = test: Antitumor activity against human NCI/ADR-RES cells; format: functional; summary of the method: as §1
Hs-578T = test: Antitumor activity against human HS578T cells; format: functional; summary of the method: as §1
MDA-MB-435 = test: Antitumor activity against human MDA-MB-435 cells; format: functional; summary of the method: as §1
T47D = test: Antitumor activity against human T47D cells; format: functional; summary of the method: as §2
MCF7 [4] = test: Growth inhibition of human MCF7 cells after 72 hrs by MTT assay; format: functional; conditions: MCF7, 72 h
Summary of the method: (§3)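 Growth inhibition by MTT after 72 h incubation. Resistant sublines: LoVoDoxo and MCF-7 MDR were kept in 0.1 µg/mL doxorubicin; CEMVbl-100 was selected against vinblastine. GI50 given as mean ± SEM of three independent experiments. Resistance index is resistant-line GI50 over parental GI50.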

MCF7 [5] = test: Growth inhibition of human multidrug-resistant MCF7 cells after 72 hrs by MTT assay; format: functional; conditions: MCF7, 72 h; summary of the method: as §3
MCF7 [6] = test: Resistance index, Ratio of GI50 for human multidrug-resistant MCF7 cells to GI50 for human MCF7 cells; format: functional; summary of the method: as §3
CCRF-CEM = test: Growth inhibition of human CEM cells after 72 hrs by MTT assay; format: functional; summary of the method: as §3
[7] = read-out: Log LC50 (the source's name) (converted)

Tubulin (Sus scrofa), sequence (P02550 whole entry, looked up): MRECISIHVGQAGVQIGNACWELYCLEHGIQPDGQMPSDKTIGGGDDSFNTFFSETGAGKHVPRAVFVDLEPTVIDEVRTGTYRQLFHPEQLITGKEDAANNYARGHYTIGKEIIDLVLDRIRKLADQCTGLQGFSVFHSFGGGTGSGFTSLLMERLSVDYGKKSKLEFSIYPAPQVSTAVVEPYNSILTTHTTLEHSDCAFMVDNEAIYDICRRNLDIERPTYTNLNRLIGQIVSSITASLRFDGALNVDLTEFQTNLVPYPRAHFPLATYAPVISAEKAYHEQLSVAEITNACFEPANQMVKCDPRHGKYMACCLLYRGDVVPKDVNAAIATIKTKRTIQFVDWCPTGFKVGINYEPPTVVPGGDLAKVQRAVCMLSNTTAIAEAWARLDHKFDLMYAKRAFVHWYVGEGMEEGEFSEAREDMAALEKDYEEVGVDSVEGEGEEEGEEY
Tubulin (Sus scrofa), sequence (P02554 whole entry, looked up): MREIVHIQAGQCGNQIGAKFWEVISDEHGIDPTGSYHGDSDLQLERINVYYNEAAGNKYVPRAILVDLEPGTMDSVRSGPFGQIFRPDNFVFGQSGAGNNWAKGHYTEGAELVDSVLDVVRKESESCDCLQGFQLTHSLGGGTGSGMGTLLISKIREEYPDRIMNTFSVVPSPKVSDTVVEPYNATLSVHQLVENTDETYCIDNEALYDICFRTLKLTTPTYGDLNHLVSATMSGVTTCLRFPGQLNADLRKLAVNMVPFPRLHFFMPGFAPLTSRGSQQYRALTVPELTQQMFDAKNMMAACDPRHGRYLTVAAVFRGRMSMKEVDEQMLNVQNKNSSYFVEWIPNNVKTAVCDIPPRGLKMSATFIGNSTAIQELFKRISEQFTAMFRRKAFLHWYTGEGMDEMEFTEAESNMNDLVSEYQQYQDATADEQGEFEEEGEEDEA

`O=c1[nH]c2ccccc2n2cc3ccccc3c12` showed a GI50 (HOP-92) of 3.98 µM, an LC50 (HOP-92) of 51.3 µM and a TGI (HOP-92; read-out: pTGI (converted)) of 18.6 µM. For the same compound, the GI50 (NCI-H23) was 11.2 µM, the LC50 (50% net cell kill) (NCI-H23) was greater than 100 µM and the TGI (NCI-H23; read-out: pTGI (converted)) was 36.3 µM. For the same compound, the GI50 [1] was 24 µM, the LC50 (50% net cell death) [1] was 89.1 µM and the TGI ([1]; read-out: pTGI (converted)) was 46.8 µM. For the same compound, the GI50 (NCI-H522) was 13.8 µM, the CC50 (NCI-H522; [7]) was 75.9 µM and the TGI (NCI-H522; read-out: pTGI (converted)) was 32.4 µM. The GI50 (COLO 205) was 4.57 µM, the LC50 (COLO 205) was greater than 100 µM and the TGI (COLO 205; read-out: pTGI (converted)) was greater than 100 µM. The GI50 (HCT-15) was 3.31 µM, the CC50 (HCT-15; [7]) was 93.3 µM and the TGI (HCT-15; read-out: pTGI (converted)) was 18.6 µM. The GI50 (HT-29) was 4.37 µM, the LC50 (HT-29) was greater than 100 µM and the TGI (HT-29; read-out: pTGI (converted)) was greater than 100 µM. It also gave a GI50 (SW-620) of 3.72 µM, a CC50 (SW-620; [7]) greater than 100 µM and a TGI (SW-620; read-out: pTGI (converted)) greater than 100 µM. The GI50 (SF-268 [2]) was 21.4 µM, the CC50 (SF-268 [2]; [7]) was greater than 100 µM and the TGI (SF-268 [2]; read-out: pTGI (converted)) was 87.1 µM. The GI50 (SF-295) was 17.8 µM, the CC50 (SF-295; [7]) was 70.8 µM and the TGI (SF-295; read-out: pTGI (converted)) was 35.5 µM. For the same compound, the GI50 (U-251) was 3.24 µM, the CC50 (U-251; [7]) was 70.8 µM and the TGI (U-251; read-out: pTGI (converted)) was 13.5 µM. For the same compound, the GI50 (Malme-3M) was 25.1 µM, the CC50 (Malme-3M; [7]) was 85.1 µM and the TGI (Malme-3M; read-out: pTGI (converted)) was 46.8 µM. It also gave a GI50 (M14) of 6.46 µM, a CC50 (M14; [7]) of 64.6 µM and a TGI (M14; read-out: pTGI (converted)) of 22.9 µM. It also gave a GI50 (SK-MEL-2) of 20.4 µM, an LC50 (SK-MEL-2) of 72.4 µM and a TGI (SK-MEL-2; read-out: pTGI (converted)) of 38.9 µM. It also gave a GI50 (SK-MEL-28) of 22.4 µM, a CC50 (SK-MEL-28; [7]) greater than 100 µM and a TGI (SK-MEL-28; read-out: pTGI (converted)) greater than 100 µM. The GI50 (UACC-62) was 3.24 µM, the LC50 (UACC-62) was 45.7 µM and the TGI (UACC-62; read-out: pTGI (converted)) was 15.8 µM. It also gave a GI50 (OVCAR-3) of 18.6 µM, an LC50 (50% net cell death) (OVCAR-3) of 72.4 µM and a TGI (OVCAR-3; read-out: pTGI (converted)) of 36.3 µM. It also gave a GI50 (OVCAR-8) of 5.25 µM, an LC50 (50% net cell death) (OVCAR-8) greater than 100 µM and a TGI (OVCAR-8; read-out: pTGI (converted)) of 33.1 µM. For the same compound, the GI50 (SK-OV-3) was 12.3 µM, the LC50 (50% net cell kill) (SK-OV-3) was greater than 100 µM and the TGI (SK-OV-3; read-out: pTGI (converted)) was 35.5 µM. It also gave a GI50 (A498) of 11.2 µM, a CC50 (A498; [7]) of 64.6 µM and a TGI (A498; read-out: pTGI (converted)) of 26.9 µM. For the same compound, the GI50 (ACHN) was 1.82 µM, the LC50 (50% net cell kill) (ACHN) was 34.7 µM and the TGI (ACHN; read-out: pTGI (converted)) was 7.24 µM. The GI50 (CAKI-1) was 17.8 µM, the LC50 (CAKI-1) was 70.8 µM and the TGI (CAKI-1; read-out: pTGI (converted)) was 35.5 µM. It also gave a GI50 (RXF 393) of 6.31 µM, a CC50 (RXF 393; [7]) greater than 100 µM and a TGI (RXF 393; read-out: pTGI (converted)) of 30.2 µM. It also gave an Activity (Tubulin (Sus scrofa)) greater than 10 µM, an Activity (NCI-H460) of 0% and an Activity (SF-268 [3]) of 9%. It also gave a GI50 (RPMI-8226) of 3.72 µM, a CC50 (RPMI-8226; [7]) greater than 100 µM and a TGI (RPMI-8226; read-out: pTGI (converted)) of 22.4 µM. The GI50 (MOLT-4) was 3.63 µM, the LC50 (MOLT-4) was greater than 100 µM and the TGI (MOLT-4; read-out: pTGI (converted)) was 8.71 µM. It also gave a GI50 (HOP-62) of 4.37 µM, an LC50 (50% net cell death) (HOP-62) of 52.5 µM and a TGI (HOP-62; read-out: pTGI (converted)) of 17.8 µM. It also gave a GI50 (SN12C) of 1.66 µM, an LC50 (SN12C) of 31.6 µM and a TGI (SN12C; read-out: pTGI (converted)) of 6.31 µM. The GI50 (TK-10) was 20.4 µM, the CC50 (TK-10; [7]) was 66.1 µM and the TGI (TK-10; read-out: pTGI (converted)) was 37.2 µM. The GI50 (PC-3) was 5.75 µM, the LC50 (50% net cell death) (PC-3) was greater than 100 µM and the TGI (PC-3; read-out: pTGI (converted)) was 28.8 µM. For the same compound, the GI50 (DU-145) was 7.59 µM and 38 µM, the CC50 (DU-145; Homo sapiens, DU-145, read-out: Log LC50 (the source's name) (converted)) was greater than 100 µM and the GI50 (NCI/ADR-RES) was 6.46 µM. The LC50 (NCI/ADR-RES) was greater than 100 µM, the TGI (NCI/ADR-RES; read-out: pTGI (converted)) was 32.4 µM and the GI50 (Hs-578T) was 0.525 µM. It also gave a CC50 (Hs-578T; [7]) greater than 100 µM, a TGI (Hs-578T; read-out: pTGI (converted)) of 34.7 µM and a GI50 (MDA-MB-435) of 16.2 µM. The LC50 (50% net cell death) (MDA-MB-435) was 58.9 µM, the TGI (MDA-MB-435; read-out: pTGI (converted)) was 30.9 µM and the GI50 (T47D) was 7.41 µM. It also gave an LC50 (T47D) greater than 100 µM, a TGI (T47D; read-out: pTGI (converted)) greater than 100 µM and a GI50 (MCF7 [4]) of 6.5 µM. The GI50 (MCF7 [5]) was 10.6 µM, the RatioGI50 (MCF7 [6]) was 1.6 and the GI50 (CCRF-CEM) was 4.7 µM.
